Experimental data taken from ChEMBL document CHEMBL3758107, “Lead optimization of the VU0486321 series of mGlu(1) PAMs. Part 2: SAR of alternative 3-methyl heterocycles and progress towards an in vivo tool” (Bioorg Med Chem Lett, 2016).

Key:
[1] = biological target: T1, Metabotropic glutamate receptor 1 (Homo sapiens, UniProt Q13255); assay: Positive allosteric modulation of human mGlu1 receptor by cell based calcium mobilization; assay type: functional
Outline: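 Calcium mobilization assay at mGlu1; EC50 and % Glu Max taken as the average of three independent experiments, each run in triplicate.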
Target sequence in this assay (Q13255 whole entry): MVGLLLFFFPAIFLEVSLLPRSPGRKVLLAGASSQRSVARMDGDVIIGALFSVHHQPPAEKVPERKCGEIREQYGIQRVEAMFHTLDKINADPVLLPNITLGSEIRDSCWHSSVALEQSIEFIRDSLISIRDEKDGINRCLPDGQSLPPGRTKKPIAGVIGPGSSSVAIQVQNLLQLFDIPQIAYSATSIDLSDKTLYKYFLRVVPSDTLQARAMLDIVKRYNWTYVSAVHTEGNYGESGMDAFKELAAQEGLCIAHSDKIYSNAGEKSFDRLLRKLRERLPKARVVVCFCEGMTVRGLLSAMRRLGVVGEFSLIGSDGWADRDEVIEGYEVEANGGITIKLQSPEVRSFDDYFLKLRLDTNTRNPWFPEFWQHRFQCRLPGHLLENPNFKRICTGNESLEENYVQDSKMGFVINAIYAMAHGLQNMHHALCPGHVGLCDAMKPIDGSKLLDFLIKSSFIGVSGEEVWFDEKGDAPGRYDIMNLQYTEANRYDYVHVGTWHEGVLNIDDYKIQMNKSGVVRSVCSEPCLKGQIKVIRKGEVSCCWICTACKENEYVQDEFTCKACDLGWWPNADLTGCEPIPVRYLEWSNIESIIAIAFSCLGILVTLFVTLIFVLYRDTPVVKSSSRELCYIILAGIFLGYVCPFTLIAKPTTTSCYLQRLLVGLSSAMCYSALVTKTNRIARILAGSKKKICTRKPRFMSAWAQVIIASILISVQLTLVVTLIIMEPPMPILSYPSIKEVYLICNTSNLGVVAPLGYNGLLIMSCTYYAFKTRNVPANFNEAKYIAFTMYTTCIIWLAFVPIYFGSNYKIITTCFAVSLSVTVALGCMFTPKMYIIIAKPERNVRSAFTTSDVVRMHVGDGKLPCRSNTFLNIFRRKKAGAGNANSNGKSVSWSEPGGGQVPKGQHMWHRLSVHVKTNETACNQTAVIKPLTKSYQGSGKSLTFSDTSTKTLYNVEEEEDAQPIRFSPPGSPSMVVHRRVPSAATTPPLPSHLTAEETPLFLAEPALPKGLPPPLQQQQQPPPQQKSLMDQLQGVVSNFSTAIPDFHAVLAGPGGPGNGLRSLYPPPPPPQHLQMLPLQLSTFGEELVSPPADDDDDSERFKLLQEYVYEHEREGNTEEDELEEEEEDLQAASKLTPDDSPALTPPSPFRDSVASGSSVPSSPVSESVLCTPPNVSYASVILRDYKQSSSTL

[2] = biological target: T1, Metabotropic glutamate receptor 1; assay: Positive allosteric modulation of human mGlu1 receptor at 10 uM by cell based calcium mobilization relative to glutamate; assay type: functional
Outline: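 Calcium mobilization assay at mGlu1, tested at a single point of 10 μM; response given as % Glu Max.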
Target sequence in this assay (Q13255 19-1194 limits assumed): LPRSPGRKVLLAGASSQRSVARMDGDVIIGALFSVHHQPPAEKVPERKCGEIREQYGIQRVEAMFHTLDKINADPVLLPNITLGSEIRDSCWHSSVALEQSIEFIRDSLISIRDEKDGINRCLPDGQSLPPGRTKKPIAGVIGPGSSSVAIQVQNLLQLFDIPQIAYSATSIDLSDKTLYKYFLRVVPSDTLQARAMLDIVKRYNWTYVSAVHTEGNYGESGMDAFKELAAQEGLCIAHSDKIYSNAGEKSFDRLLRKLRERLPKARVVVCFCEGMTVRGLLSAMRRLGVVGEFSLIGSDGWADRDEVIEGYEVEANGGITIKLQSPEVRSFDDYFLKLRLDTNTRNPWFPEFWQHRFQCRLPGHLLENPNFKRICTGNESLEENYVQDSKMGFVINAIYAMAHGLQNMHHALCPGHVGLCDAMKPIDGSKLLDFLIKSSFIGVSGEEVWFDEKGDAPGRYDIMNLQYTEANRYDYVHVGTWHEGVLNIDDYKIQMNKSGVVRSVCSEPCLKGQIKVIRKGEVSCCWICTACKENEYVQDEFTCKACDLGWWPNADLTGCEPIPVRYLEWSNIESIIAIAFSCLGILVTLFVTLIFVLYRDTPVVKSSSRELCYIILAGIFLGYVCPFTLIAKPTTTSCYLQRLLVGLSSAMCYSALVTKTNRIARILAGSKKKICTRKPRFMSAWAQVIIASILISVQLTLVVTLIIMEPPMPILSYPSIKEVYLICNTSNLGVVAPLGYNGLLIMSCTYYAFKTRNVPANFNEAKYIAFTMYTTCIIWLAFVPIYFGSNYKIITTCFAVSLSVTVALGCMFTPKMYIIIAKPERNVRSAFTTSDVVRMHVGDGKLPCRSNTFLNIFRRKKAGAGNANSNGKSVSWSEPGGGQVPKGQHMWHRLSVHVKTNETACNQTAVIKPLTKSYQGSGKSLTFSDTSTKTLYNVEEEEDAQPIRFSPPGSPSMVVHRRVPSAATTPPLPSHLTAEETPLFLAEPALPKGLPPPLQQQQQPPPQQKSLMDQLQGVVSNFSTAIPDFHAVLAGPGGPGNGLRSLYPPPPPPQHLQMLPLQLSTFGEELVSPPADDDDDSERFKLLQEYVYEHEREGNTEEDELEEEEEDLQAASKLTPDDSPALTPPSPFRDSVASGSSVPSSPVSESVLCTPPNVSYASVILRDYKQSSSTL

[3] = biological target: T2, Metabotropic glutamate receptor 4 (Homo sapiens, UniProt Q14833); assay: Positive allosteric modulation of human mGlu4 receptor by cell based calcium mobilization; assay type: functional
T2 sequence (Q14833 whole entry): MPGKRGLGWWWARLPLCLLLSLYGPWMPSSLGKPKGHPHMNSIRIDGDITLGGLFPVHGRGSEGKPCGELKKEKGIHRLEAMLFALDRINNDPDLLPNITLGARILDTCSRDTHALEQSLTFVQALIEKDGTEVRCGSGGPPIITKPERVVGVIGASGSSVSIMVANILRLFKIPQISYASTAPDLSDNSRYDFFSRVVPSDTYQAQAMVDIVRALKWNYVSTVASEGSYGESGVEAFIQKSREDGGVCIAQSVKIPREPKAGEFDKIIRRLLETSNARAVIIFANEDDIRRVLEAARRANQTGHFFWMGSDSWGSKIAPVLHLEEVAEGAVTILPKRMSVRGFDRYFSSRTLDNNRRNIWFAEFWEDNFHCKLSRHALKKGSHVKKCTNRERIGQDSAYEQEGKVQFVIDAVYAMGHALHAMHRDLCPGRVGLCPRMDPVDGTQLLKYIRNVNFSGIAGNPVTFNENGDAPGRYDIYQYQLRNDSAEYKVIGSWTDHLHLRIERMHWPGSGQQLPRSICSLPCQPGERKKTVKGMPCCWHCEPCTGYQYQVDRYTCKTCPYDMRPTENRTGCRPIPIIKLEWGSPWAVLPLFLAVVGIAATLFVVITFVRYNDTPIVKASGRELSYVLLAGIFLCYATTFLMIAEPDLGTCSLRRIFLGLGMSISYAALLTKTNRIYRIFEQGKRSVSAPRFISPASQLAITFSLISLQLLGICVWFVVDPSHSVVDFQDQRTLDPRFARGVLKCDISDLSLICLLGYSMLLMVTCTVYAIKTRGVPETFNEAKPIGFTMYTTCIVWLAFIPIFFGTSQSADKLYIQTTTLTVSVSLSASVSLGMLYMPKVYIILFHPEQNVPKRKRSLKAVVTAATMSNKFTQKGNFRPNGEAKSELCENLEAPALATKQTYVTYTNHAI

[4] = biological target: T2, Metabotropic glutamate receptor 4; assay: Positive allosteric modulation of human mGlu4 receptor assessed as glutamate-induced calcium mobilization at 10 uM by cell based assay relative to PHCCC; assay type: functional
Homo sapiens = species on record: Homo sapiens; assay: Selectivity ratio of EC50 for human mGlu4 receptor to EC50 for human mGlu1 receptor

Compound	EC50 ([1]; read-out: EC50)	%max [2]	EC50 [3]	%max [4]	Ratio EC50 (Homo sapiens)	EC50 ([1]; read-out: pEC50 (converted))
Cc1cccc2c1C(=O)N(c1ccc(NC(=O)c3ncoc3C)c(F)c1)C2=O	–	20%	–	–	–	–
Cc1scnc1C(=O)Nc1ccc(N2C(=O)c3ccccc3C2=O)cc1F	–	45%	–	–	–	–
Cc1scnc1C(=O)Nc1ccc(N2C(=O)c3cccnc3C2=O)cc1F	–	42%	–	–	–	–
Cc1ocnc1C(=O)Nc1ccc(N2C(=O)c3ccc(Cl)cc3C2=O)c(Cl)c1	54 nM	104%	405 nM	67%	7.4	–
Cc1ocnc1C(=O)Nc1ccc(N2C(=O)c3ccc(Cl)cc3C2=O)cc1F	–	25%	–	–	–	–
Cn1cccc1C(=O)Nc1ccc(N2C(=O)c3ccccc3C2=O)c(Cl)c1	5260 nM	95%	–	–	–	–
Cc1ocnc1C(=O)Nc1ccc(N2C(=O)c3cccc(Cl)c3C2=O)cc1F	–	27%	–	–	–	–
Cc1scnc1C(=O)Nc1ccc(N2C(=O)c3ccccc3C2=O)c(Cl)c1	56 nM	96%	–	–	–	58.9 nM
Cc1cc[nH]c1C(=O)Nc1ccc(N2C(=O)c3ccccc3C2=O)c(Cl)c1	3420 nM	95%	–	–	–	3470 nM
Cc1ocnc1C(=O)Nc1ccc(N2C(=O)c3ccccc3C2=O)cc1F	–	18%	–	–	–	–
Cc1ncsc1C(=O)Nc1ccc(N2C(=O)c3ccccc3C2=O)c(Cl)c1	> 10000 nM	–	–	–	–	–
Cc1ocnc1C(=O)Nc1ccc(N2C(=O)c3ccccc3C2=O)c(Cl)c1	1470 nM	100%	–	–	–	–
Cc1scnc1C(=O)Nc1ccc(N2C(=O)c3cccnc3C2=O)c(Cl)c1	191 nM	98%	> 10000 nM	–	–	–
Cc1cccc2c1C(=O)N(c1ccc(NC(=O)c3ncsc3C)c(F)c1)C2=O	–	17%	–	–	–	–
Cc1scnc1C(=O)Nc1ccc(N2C(=O)c3ccc(Cl)cc3C2=O)cc1F	–	40%	–	–	–	–
Cc1ccc2c(c1)C(=O)N(c1ccc(NC(=O)c3ncoc3C)c(F)c1)C2=O	–	14%	–	–	–	–
CN1CCC[C@@H]1C(=O)Nc1ccc(N2C(=O)c3ccccc3C2=O)c(Cl)c1	> 10000 nM	–	–	–	–	–
Cn1ccnc1C(=O)Nc1ccc(N2C(=O)c3cccnc3C2=O)c(Cl)c1	> 10000 nM	44%	> 10000 nM	–	–	–

Compound	EC50 ([1]; read-out: EC50)	%max [2]	EC50 [3]	%max [4]	Ratio EC50 (Homo sapiens)	EC50 ([1]; read-out: pEC50 (converted))
Cc1ccc2c(c1)C(=O)N(c1ccc(NC(=O)c3ncoc3C)cc1Cl)C2=O	41 nM	98%	198 nM	75%	4.8	–
Cc1ccc2c(c1)C(=O)N(c1ccc(NC(=O)c3ncsc3C)c(F)c1)C2=O	–	36%	–	–	–	–
Cc1ocnc1C(=O)Nc1ccc(N2C(=O)c3cccnc3C2=O)cc1F	–	9%	–	–	–	–
Cn1ccnc1C(=O)Nc1ccc(N2C(=O)c3ccc(F)cc3C2=O)c(Cl)c1	673 nM	87%	1070 nM	63%	1.5	–
Cc1ncoc1C(=O)Nc1ccc(N2C(=O)c3ccccc3C2=O)c(Cl)c1	> 10000 nM	–	–	–	–	–
Cc1scnc1C(=O)Nc1ccc(N2C(=O)c3ccc(F)cc3C2=O)cc1F	–	45%	–	–	–	–
Cc1[nH]ccc1C(=O)Nc1ccc(N2C(=O)c3ccccc3C2=O)c(Cl)c1	> 10000 nM	–	–	–	–	–
Cc1ccsc1C(=O)Nc1ccc(N2C(=O)c3ccccc3C2=O)c(Cl)c1	1890 nM	105%	–	–	–	–
Cc1ocnc1C(=O)Nc1ccc(N2C(=O)c3cccc(F)c3C2=O)cc1F	–	36%	–	–	–	–
Cc1ccc2c(c1)C(=O)N(c1ccc(NC(=O)c3nccn3C)cc1Cl)C2=O	254 nM	108%	602 nM	124%	2.4	–
Cc1ocnc1C(=O)Nc1ccc(N2C(=O)c3cccnc3C2=O)c(Cl)c1	1700 nM	91%	2530 nM	45%	> 5.9	–
Cn1ccnc1C(=O)Nc1ccc(N2C(=O)c3ccc(Cl)cc3C2=O)c(Cl)c1	265 nM	103%	1570 nM	145%	5.9	–
Cc1sccc1C(=O)Nc1ccc(N2C(=O)c3ccccc3C2=O)c(Cl)c1	1510 nM	105%	–	–	–	–
Cn1ccnc1C(=O)Nc1ccc(N2C(=O)c3ccccc3C2=O)c(Cl)c1	374 nM	59%	–	–	–	355 nM
CN1CCC[C@H]1C(=O)Nc1ccc(N2C(=O)c3ccccc3C2=O)c(Cl)c1	> 10000 nM	–	–	–	–	–
Cc1scnc1C(=O)Nc1ccc(N2C(=O)c3cccc(Cl)c3C2=O)cc1F	–	22%	–	–	–	–
Cc1scnc1C(=O)Nc1ccc(N2C(=O)c3cccc(F)c3C2=O)cc1F	–	43%	–	–	–	–
Cc1ocnc1C(=O)Nc1ccc(N2C(=O)c3ccc(F)cc3C2=O)cc1F	–	16%	–	–	–	–

Second part, the molecule after the results:

EC50 ([1]; read-out: EC50)	%max [2]	EC50 [3]	%max [4]	Ratio EC50 (Homo sapiens)	EC50 ([1]; read-out: pEC50 (converted))	Compound
632 nM	106%	6200 nM	59%	9.8	–	Cc1cn[nH]c1C(=O)Nc1ccc(N2C(=O)c3ccc(F)cc3C2=O)c(Cl)c1
855 nM	113%	3380 nM	117%	3.9	–	Cc1cn[nH]c1C(=O)Nc1ccc(N2C(=O)c3ccc(Cl)cc3C2=O)c(Cl)c1
1370 nM	121%	> 10000 nM	59%	–	–	Cc1scnc1C(=O)Nc1ccc(N2C(=O)c3cccc(Cl)c3C2=O)c(Cl)c1
4940 nM	110%	> 10000 nM	–	–	–	Cc1cn[nH]c1C(=O)Nc1ccc(N2C(=O)c3cccc(C)c3C2=O)c(Cl)c1
232 nM	104%	1410 nM	75%	6.1	–	Cc1cccc2c1C(=O)N(c1ccc(NC(=O)c3ncsc3C)cc1Cl)C2=O
1240 nM	107%	–	–	–	–	Cc1cn[nH]c1C(=O)Nc1ccc(N2C(=O)c3ccccc3C2=O)c(Cl)c1
187 nM	111%	474 nM	52%	2.5	–	Cc1scnc1C(=O)Nc1ccc(N2C(=O)c3cccc(F)c3C2=O)c(Cl)c1
241 nM	98%	> 10000 nM	–	1.7	1700 nM	Cc1ocnc1C(=O)Nc1ccc(N2C(=O)c3cccc(F)c3C2=O)c(Cl)c1
> 10000 nM	94%	> 10000 nM	–	–	–	Cc1cn[nH]c1C(=O)Nc1ccc(N2C(=O)c3cccc(Cl)c3C2=O)c(Cl)c1
> 10000 nM	43%	1090 nM	42%	–	–	Cn1ccnc1C(=O)Nc1ccc(N2C(=O)c3cccc(F)c3C2=O)c(Cl)c1
557 nM	106%	2750 nM	133%	4.9	–	Cc1ccc2c(c1)C(=O)N(c1ccc(NC(=O)c3[nH]ncc3C)cc1Cl)C2=O
> 10000 nM	37%	> 10000 nM	27%	–	–	Cc1cn[nH]c1C(=O)Nc1ccc(N2C(=O)c3cccnc3C2=O)c(Cl)c1
1290 nM	112%	983 nM	24%	0.7	1320 nM	Cc1ocnc1C(=O)Nc1ccc(N2C(=O)c3cccc(Cl)c3C2=O)c(Cl)c1
599 nM	83%	> 10000 nM	–	–	22.4 nM	Cc1cn[nH]c1C(=O)Nc1ccc(N2C(=O)c3cccc(F)c3C2=O)c(Cl)c1
> 10000 nM	30%	506 nM	32%	–	–	Cc1cccc2c1C(=O)N(c1ccc(NC(=O)c3nccn3C)cc1Cl)C2=O
> 10000 nM	30%	> 10000 nM	30%	–	–	Cn1ccnc1C(=O)Nc1ccc(N2C(=O)c3cccc(Cl)c3C2=O)c(Cl)c1
